Experimental data from article PMC10405366 (Molecular pharmaceutics, 2023).

Assays:
[1] = test system: MDA-MB-231; assay: Cell viability assay; assay type: cell-based, human; conditions: MDA-MB-231
In short: (§1)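 RPMI1640 (OVCAR3, OVCAR4, MDA-MB-435) or DMEM (OVCAR8, MDA-MB-231) was used, with 10% FBS and penicillin/streptomycin. Cells were STR-validated and kept below 20 passages. Cells were plated at 5000 per well overnight, then given test compound at final 0.95–250 nM (nine levels, 0.5% DMSO) for 72 h at 37 °C. Viability was read by CellTiter-Blue absorbance, and IC50 was taken relative to DMSO. Paclitaxel (0.39–100 nM) was the control, with three biological replicates.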

[2] = test system: female athymic nude (nu/nu) mice; assay: Tolerability study: hematology; assay type: in vivo, mouse
In short: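 Athymic nude mice (n = 5 per group) received test compound or the Tween80:Captex200:saline vehicle IP every 2 days for 14 days. About 2–4 h after the last dose, mice were killed with CO2 and blood was drawn by cardiac puncture. Complete blood counts and serum chemistry were run by a pathology core. Values are given as means ± SD, n = 3–5.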

[3] = test system: female athymic nude (nu/nu) mice; assay: 14 day tolerability study, IP every 2 days; assay type: in vivo, mouse
In short: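 Female athymic nude mice (CrTac:NCr-Foxn1nu, 7–8 weeks) were randomized, n = 5 per group. Parent compound was given at 0.1, 0.25, 0.5 or 1.0 mg/kg, or the succinate at molar-equivalent 0.114, 0.285, 0.570 or 1.14 mg/kg. Vehicle was Tween80:Captex200:0.9% saline (8:2:90 v/v). Dosing was IP every 2 days for 14 days. Body weight was recorded every 2 days before dosing, and gross necropsy plus H&E histopathology were done.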

[4] = test system: MDA-MB-435; assay: Cell viability assay; assay type: cell-based, human; conditions: MDA-MB-435
In short: as §1

[5] = test system: OVCAR3; assay: Cell viability assay; assay type: cell-based, human; conditions: OVCAR3
In short: as §1

[6] = 0.114 mg/kg IP every 2 days, 14 days
[7] = 0.285 mg/kg IP every 2 days, 14 days
[8] = 1.14 mg/kg IP every 2 days, removed at 8 days
[9] = 0.10 mg/kg IP every 2 days, 14 days
[10] = 0.25 mg/kg IP every 2 days, 14 days
[11] = 1.00 mg/kg IP every 2 days, removed at 8 days

`CN1C(=O)[C@]23SS[C@@]1(C)C(=O)N2[C@H]1Nc2ccccc2[C@@]1([C@@]12c4ccccc4N[C@@H]1N1C(=O)[C@]4(C)SS[C@]1(C(=O)N4C)[C@H]2OC(=O)CCC(=O)O)[C@@H]3O` [verticillin A succinate] was tested, and the cytotoxic activity [1] was “pronounced cytotoxic activities”, the MCH [2, 6] was 14.6 ± 0.2 pg and the MCHC [2, 6] was 32.8 ± 0.6 g/dL. The MCV [2, 6] was 44.4 ± 1.2 fL, the MPV [2, 6] was 7.9 ± 0.2 fL and the PCT [2, 6] was 0.754 ± 0.093%. The PDW [2, 6] was 47.5 ± 2.5%, the RBC [2, 6] was 8.95 ± 0.15 M/μL and the RDW [2, 6] was 13.9 ± 0.4%. The “Reticulocyte #” value [2, 6] was 11.3 ± 12.9 K/μL, the “WBC #” value [2, 6] was 6.52 ± 1.73 K/μL and the “basophil #” value [2, 6] was 0.01 ± 0.01 K/μL. For the same compound, the “eosinophil #” value [2, 6] was 0.01 ± 0.01 K/μL, the hematocrit [2, 6] was 39.7 ± 1.4% and the hemoglobin [2, 6] was 13.0 ± 0.2 g/dL. The “lymphocyte #” value [2, 6] was 3.81 ± 1.09 K/μL, the “monocyte #” value [2, 6] was 0.36 ± 0.10 K/μL and the “neutrophil #” value [2, 6] was 2.33 ± 0.63 K/μL. The “nucleated RBCs #” value [2, 6] was 0 ± 0 K/μL, the “platelet #” value [2, 6] was 954 ± 118 K/μL and the reticulocyte [2, 6] was 0.13 ± 0.14%. It also gave an MCH [2, 7] of 14.7 ± 0.2 pg, an MCHC [2, 7] of 32.9 ± 0.8 g/dL and an MCV [2, 7] of 44.7 ± 0.9 fL. For the same compound, the MPV [2, 7] was 7.7 ± 0.07 fL, the PCT [2, 7] was 0.722 ± 0.072% and the PDW [2, 7] was 48.2 ± 2.2%. For the same compound, the RBC [2, 7] was 9.15 ± 0.22 M/μL, the RDW [2, 7] was 14.1 ± 0.6% and the “Reticulocyte #” value [2, 7] was 6.3 ± 13.7 K/μL. For the same compound, the “WBC #” value [2, 7] was 5.99 ± 1.11 K/μL, the “basophil #” value [2, 7] was 0.01 ± 0.01 K/μL and the “eosinophil #” value [2, 7] was 0.02 ± 0.02 K/μL. The hematocrit [2, 7] was 40.9 ± 1.2%, the hemoglobin [2, 7] was 13.5 ± 1.8 g/dL and the “lymphocyte #” value [2, 7] was 3.12 ± 1.25 K/μL. The “monocyte #” value [2, 7] was 0.20 ± 0.08 K/μL, the “neutrophil #” value [2, 7] was 2.64 ± 0.54 K/μL and the “nucleated RBCs #” value [2, 7] was 0 ± 0 K/μL. The “platelet #” value [2, 7] was 938 ± 98 K/μL, the reticulocyte [2, 7] was 0.07 ± 0.15% and the MCH [2, 8] was 15.3 ± 0.4 pg. For the same compound, the MCHC [2, 8] was 32.5 ± 1.1 g/dL, the MCV [2, 8] was 47.2 ± 1.6 fL and the MPV [2, 8] was 7.4 ± 0.1 fL. It also gave a PCT [2, 8] of 0.701 ± 0.202%, a PDW [2, 8] of 51.5 ± 1.4% and an RBC [2, 8] of 9.49 ± 0.49 M/μL. For the same compound, the RDW [2, 8] was 15.1 ± 0.2%, the “Reticulocyte #” value [2, 8] was 0 ± 0 K/μL and the “WBC #” value [2, 8] was 6.80 ± 1.14 K/μL. The “basophil #” value [2, 8] was 0.07 ± 0.10 K/μL, the “eosinophil #” value [2, 8] was 0.10 ± 0.16 K/μL and the hematocrit [2, 8] was 44.7 ± 2.7%. For the same compound, the hemoglobin [2, 8] was 14.5 ± 0.42 g/dL, the “lymphocyte #” value [2, 8] was 2.19 ± 0.61 K/μL and the “monocyte #” value [2, 8] was 0.18 ± 0.04 K/μL. For the same compound, the “neutrophil #” value [2, 8] was 4.26 ± 0.56 K/μL, the “nucleated RBCs #” value [2, 8] was 0 ± 0 K/μL and the “platelet #” value [2, 8] was 947 ± 271 K/μL. The reticulocyte [2, 8] was 0 ± 0%, the “early removal of mice” value ([3]; 0.570 mg/kg IP every 2 days) was 13 day of treatment and the “early removal of mice” value ([3]; 1.14 mg/kg IP every 2 days) was 8 days of treatment. The tolerability ([3]; two higher dose levels, 0.570 and 1.14 mg/kg IP every 2 days) was “poorly tolerated”, the tolerability ([3]; two lower dose levels, 0.114 and 0.285 mg/kg IP every 2 days, 14 days) was “well tolerated” and the cytotoxic activity [4] was “pronounced cytotoxic activities”. The cytotoxic activity [5] was “pronounced cytotoxic activities”.
With `CN1C(=O)[C@]23SS[C@@]1(C)C(=O)N2[C@H]1Nc2ccccc2[C@@]1([C@@]12c4ccccc4N[C@@H]1N1C(=O)[C@@]4(C)SS[C@]1(C(=O)N4C)[C@H]2O)[C@@H]3O` [verticillin A] the cytotoxic activity [1] was “pronounced cytotoxic activities”, the MCH [2, 9] was 14.6 ± 0.2 pg and the MCHC [2, 9] was 32.7 ± 0.7 g/dL. For the same compound, the MCV [2, 9] was 44.6 ± 0.2 fL, the MPV [2, 9] was 7.9 ± 0.1 fL and the PCT [2, 9] was 0.701 ± 0.065%. For the same compound, the PDW [2, 9] was 47.4 ± 1.9%, the RBC [2, 9] was 9.89 ± 0.33 M/μL and the RDW [2, 9] was 13.8 ± 0.5%. For the same compound, the “Reticulocyte #” value [2, 9] was 0 ± 0 K/μL, the “WBC #” value [2, 9] was 6.01 ± 1.29 K/μL and the “basophil #” value [2, 9] was 0.02 ± 0.01 K/μL. For the same compound, the “eosinophil #” value [2, 9] was 0.02 ± 0.02 K/μL, the hematocrit [2, 9] was 44.1 ± 1.4% and the hemoglobin [2, 9] was 14.4 ± 0.3 g/dL. For the same compound, the “lymphocyte #” value [2, 9] was 3.94 ± 1.16 K/μL, the “monocyte #” value [2, 9] was 0.37 ± 0.09 K/μL and the “neutrophil #” value [2, 9] was 1.65 ± 0.15 K/μL. The “nucleated RBCs #” value [2, 9] was 0 ± 0 K/μL, the “platelet #” value [2, 9] was 892 ± 74 K/μL and the reticulocyte [2, 9] was 0 ± 0%. The MCH [2, 10] was 15.2 ± 0.4 pg, the MCHC [2, 10] was 32.6 ± 1.2 g/dL and the MCV [2, 10] was 46.8 ± 1.0 fL. For the same compound, the MPV [2, 10] was 7.6 ± 1.1 fL, the PCT [2, 10] was 0.735 ± 0.147% and the PDW [2, 10] was 48.7 ± 0.8%. The RBC [2, 10] was 9.28 ± 0.81 M/μL, the RDW [2, 10] was 14.2 ± 0.4% and the “Reticulocyte #” value [2, 10] was 8.6 ± 8.3 K/μL. The “WBC #” value [2, 10] was 4.22 ± 1.68 K/μL, the “basophil #” value [2, 10] was 0.01 ± 0.01 K/μL and the “eosinophil #” value [2, 10] was 0.02 ± 0.01 K/μL. The hematocrit [2, 10] was 43.5 ± 4.0%, the hemoglobin [2, 10] was 14.2 ± 1.3 g/dL and the “lymphocyte #” value [2, 10] was 1.72 ± 0.76 K/μL. The “monocyte #” value [2, 10] was 0.18 ± 0.06 K/μL, the “neutrophil #” value [2, 10] was 2.30 ± 0.98 K/μL and the “nucleated RBCs #” value [2, 10] was 0 ± 0 K/μL. The “platelet #” value [2, 10] was 964 ± 203 K/μL, the reticulocyte [2, 10] was 0.10 ± 0.09% and the MCH [2, 11] was 15.4 ± 0.3 pg. For the same compound, the MCHC [2, 11] was 33.7 ± 0.7 g/dL, the MCV [2, 11] was 45.5 ± 0.6 fL and the MPV [2, 11] was 7.7 ± 0.2 fL. For the same compound, the PCT [2, 11] was 0.815 ± 0.096%, the PDW [2, 11] was 47.3 ± 1.7% and the RBC [2, 11] was 9.79 ± 0.75 M/μL. For the same compound, the RDW [2, 11] was 16.2 ± 0.9%, the “Reticulocyte #” value [2, 11] was 0 ± 0 K/μL and the “WBC #” value [2, 11] was 5.97 ± 1.67 K/μL. For the same compound, the “basophil #” value [2, 11] was 0.01 ± 0.01 K/μL, the “eosinophil #” value [2, 11] was 0.03 ± 0.01 K/μL and the hematocrit [2, 11] was 44.6 ± 3.4%. The hemoglobin [2, 11] was 15.0 ± 1.0 g/dL, the “lymphocyte #” value [2, 11] was 1.63 ± 1.19 K/μL and the “monocyte #” value [2, 11] was 0.21 ± 0.29 K/μL. The “neutrophil #” value [2, 11] was 4.09 ± 1.30 K/μL, the “nucleated RBCs #” value [2, 11] was 0 ± 0 K/μL and the “platelet #” value [2, 11] was 1057 ± 146 K/μL. For the same compound, the reticulocyte [2, 11] was 0 ± 0%, the “early removal of mice” value ([3]; 0.5 mg/kg IP every 2 days) was 13 day of treatment and the “early removal of mice” value ([3]; 1.0 mg/kg IP every 2 days) was 8 days of treatment. The “maximal tolerated IP dose” value ([3]; IP every 2 days, 14 days, female athymic nude mice) was 0.25 mg/kg, the tolerability ([3]; two higher dose levels, 0.5 and 1.0 mg/kg IP every 2 days) was “poorly tolerated” and the tolerability ([3]; two lower dose levels, 0.100 and 0.250 mg/kg IP every 2 days, 14 days) was “well tolerated”. For the same compound, the cytotoxic activity [4] was “pronounced cytotoxic activities” and the cytotoxic activity [5] was “pronounced cytotoxic activities”.
